Laboratory results from paper PMC12399198 (Acta Pharmaceutica Sinica. B, 2025).
Peptide text beside a SMILES is read from it. * marks the point of attachment. Cbz = O=C(OCc1ccccc1)*

Experiments:
Keap1 = Keap1 (Homo sapiens, UniProt Q14145); experiment: Keap1 degradation in MDA-MB-231 cells; type: cell-based; conditions: 24 h, dose-dependent
[1] = test system: OVA-induced AR mouse model; experiment: OVA-induced AR mouse model; type: in vivo; conditions: OVA-induced AR mice
Summary of the method: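 Male C57BL/6 mice, 6 weeks old, sensitised i.p. with OVA/alum (1:1) weekly for 3 weeks. Then challenged i.n. with OVA 2 mg/20 µL daily for 7 days. Test compound given i.n. at 0, 5, 10 or 20 mg/kg in 5% DMSO/45% PEG400/50% PBS, once daily, 6 h before each challenge; dexamethasone 1 mg/kg as reference. Sneezes and nasal rubs counted blinded for 10 min, starting 10 min after challenge; n = 8.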

Sequence of Keap1 (Q14145 whole entry): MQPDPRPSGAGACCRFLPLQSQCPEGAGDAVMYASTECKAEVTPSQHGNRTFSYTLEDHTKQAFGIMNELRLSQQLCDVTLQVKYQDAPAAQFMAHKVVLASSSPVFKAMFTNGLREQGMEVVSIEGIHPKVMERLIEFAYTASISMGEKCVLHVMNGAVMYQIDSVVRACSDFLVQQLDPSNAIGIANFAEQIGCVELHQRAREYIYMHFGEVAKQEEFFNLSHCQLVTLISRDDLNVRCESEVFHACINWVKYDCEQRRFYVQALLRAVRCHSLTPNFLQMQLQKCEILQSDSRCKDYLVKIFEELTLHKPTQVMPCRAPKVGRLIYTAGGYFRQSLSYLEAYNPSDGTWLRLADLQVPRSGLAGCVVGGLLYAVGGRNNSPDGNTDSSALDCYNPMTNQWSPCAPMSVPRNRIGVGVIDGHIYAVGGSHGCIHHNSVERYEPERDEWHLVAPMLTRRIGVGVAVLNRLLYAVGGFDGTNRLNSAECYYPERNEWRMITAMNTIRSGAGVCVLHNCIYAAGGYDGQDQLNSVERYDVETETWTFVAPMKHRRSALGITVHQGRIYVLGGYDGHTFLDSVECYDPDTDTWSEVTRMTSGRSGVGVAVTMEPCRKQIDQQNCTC

Structure (SMILES) | effect on Keap1 levels (Keap1) | allergic nasal symptoms (number of nasal rubbing and sneezing every 10 min) ([1]; i.n. daily for 7 days, 8 at 5, 10, 20 mg/kg, DEX 1 mg/kg) | CD45+ cells in nasal mucosa (IHC staining) ([1]; DEX or high dose of 8) | eosinophil infiltration within the nasal mucosa (Giemsa staining) ([1]; DEX or high dose of 8)
CC(C)C[C@@H](C=O)NC(=O)[C@H](CC(C)C)NC(=O)[C@H](CC(C)C)NC(=O)OCc1ccccc1 [MG132] (Cbz-Leu-Leu-Leu-aldehyde) | decreasing Keap1 levels |  |  | 
C[C@@H]1C[C@H]2[C@@H]3CCC4=CC(=O)C=C[C@]4(C)[C@@]3(F)[C@@H](O)C[C@]2(C)[C@@]1(O)C(=O)CO [DEX, Dexamethasone] |  | decreased | reduced | significantly reduced
